Reference: ChEMBL document CHEMBL1800022, “Structure-activity relationships of a series of analogues of the RFamide-related peptide 26RFa” (J Med Chem, 2011)
Active and inactive are the calls of the source. The calls are words filed in the database; no cut-off is given here. Residues, ends and D or L forms follow the SMILES beside them. *: point of attachment. NHBn = c1ccc(CN*)cc1

Tests used:
[1] = molecular target: T1, Pyroglutamylated RF-amide peptide receptor (Homo sapiens) (UniProt Q96P65); assay: Antagonist activity at DYKDDDDK-flagged human GPR103 receptor expressed in CHO-K1 cells co-expressing G-protein alpha16 assessed as inhibition of 26RFa-induced calcium mobilization after 2 mins by fluorometric analysis; type: functional, cell-based
T1 sequence (whole entry): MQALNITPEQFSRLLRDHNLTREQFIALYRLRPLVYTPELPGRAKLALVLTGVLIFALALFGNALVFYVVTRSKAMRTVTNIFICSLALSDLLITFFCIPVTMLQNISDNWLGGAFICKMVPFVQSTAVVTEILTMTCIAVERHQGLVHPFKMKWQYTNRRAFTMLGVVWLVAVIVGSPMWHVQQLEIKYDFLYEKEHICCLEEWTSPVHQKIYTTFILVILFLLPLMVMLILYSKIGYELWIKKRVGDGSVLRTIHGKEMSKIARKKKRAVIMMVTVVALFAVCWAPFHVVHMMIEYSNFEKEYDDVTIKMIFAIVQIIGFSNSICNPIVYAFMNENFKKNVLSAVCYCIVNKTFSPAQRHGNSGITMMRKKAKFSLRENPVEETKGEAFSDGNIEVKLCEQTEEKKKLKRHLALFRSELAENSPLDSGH
How it was run: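 Same Gα16/flag-hGPR103 CHO-K1 cells, Fluo-4AM loading and HBSS/probenecid/HEPES buffer. Triplicates; IC50 reported as mean ± SEM of at least three experiments.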

[2] = molecular target: T1, Pyroglutamylated RF-amide peptide receptor (Homo sapiens); assay: Agonist activity at DYKDDDDK-flagged human GPR103 receptor expressed in CHO-K1 cells co-expressing G-protein alpha16 assessed as stimulation of calcium mobilization at 10' -12 to 10^-5 M after 2 mins by fluorometric analysis; type: functional, cell-based
How it was run: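 CHO-K1 cells stably expressing Gα16 and C-terminally flag-tagged human GPR103 (Geneticin-selected), plated at 40 000 cells/well 24 h before assay. Loaded with 2 μM Fluo-4AM for 1 h, washed, then 30 min in HBSS with 2.5 mM probenecid and 5 mM HEPES. Peptides added at 10^-12 to 10^-5 M final and fluorescence read for 2 min. Triplicates; EC50 from sigmoidal variable-slope fit, at least three experiments.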

Compound | inhibition [1] | Activity [2]
CC(C)C[C@H](NC(=O)[C@H](CCC(=O)O)NC(=O)[C@H](CCC(=O)O)NC(=O)[C@H](C)NC(=O)[C@@H](N)CC(C)C)C(=O)N[C@@H](CC(N)=O)C(=O)NCC(=O)N[C@@H](Cc1ccc(O)cc1)C(=O)N[C@@H](CO)C(N)=O (H-LAEELNGYS-NH2) | inactive | inactive
N=C(N)NCCC[C@H](NC(=O)[C@H](Cc1ccccc1)NC(=O)[C@H](CO)NC(=O)[C@H](Cc1ccccc1)NC(=O)CNC(=O)CN)C(=O)NCc1ccccc1 (H-GGFSFR-NHBn) | inactive | inactive
N=C(N)NCCC[C@H](NC(=O)[C@H](Cc1ccccc1)NC(=O)[C@H](CO)NC(=O)[C@@H](Cc1ccccc1)NC(=O)CNC(=O)CN)C(=O)N[C@@H](Cc1ccccc1)C(N)=O | inactive | inactive
N=C(N)NCCC[C@@H](NC(=O)[C@H](Cc1ccccc1)NC(=O)[C@H](CO)NC(=O)[C@H](Cc1ccccc1)NC(=O)CNC(=O)CN)C(=O)N[C@@H](Cc1ccccc1)C(N)=O | inactive | inactive
CC(C)C[C@H](NC(=O)[C@H](CC(N)=O)NC(=O)CNC(=O)[C@H](CC(C)C)NC(=O)[C@@H]1CCCN1C(=O)CNC(=O)[C@H](CO)NC(=O)[C@@H](N)[C@@H](C)O)C(=O)N[C@@H](C)C(=O)N[C@@H](CCC(=O)O)C(=O)N[C@@H](CCC(=O)O)C(=O)N[C@@H](CC(C)C)C(=O)N[C@@H](CC(N)=O)C(=O)NCC(=O)N[C@@H](Cc1ccc(O)cc1)C(=O)N[C@@H](CO)C(=O)N[C@@H](CCCNC(=N)N)C(=O)N[C@@H](CCCCN)C(N)=O (H-TSGPLGNLAEELNGYSRK-NH2) | inactive | inactive
C[C@H](NC(=O)[C@H](CO)NC(=O)[C@H](Cc1ccccc1)NC(=O)CNC(=O)CN)C(=O)N[C@@H](CCCNC(=N)N)C(=O)N[C@@H](Cc1ccccc1)C(N)=O (H-GGFSARF-NH2) | inactive | inactive
C[C@H](NC(=O)[C@H](Cc1ccccc1)NC(=O)[C@H](CO)NC(=O)[C@H](Cc1ccccc1)NC(=O)CNC(=O)CN)C(=O)N[C@@H](Cc1ccccc1)C(N)=O (H-GGFSFAF-NH2) | inactive | inactive
